This is an account of results in paper PMC3159820 (Journal of immunology (Baltimore, Md. : 1950), 2011).

For this experiment, the system named is T cell hybridoma HH8. Briefly: Activation of T cell hybridoma HH8 by PT-gluten. In kind it is cell-based, mouse. The conditions noted are these: HH8 and DB4, in words. In a few lines:
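Irradiated (8,000 rads) T2DM cells (100,000) retrovirally expressing DQ2 WT or mutant co-cultured 16-24 h with HH8 hybridoma (100,000) and titrated PT-gluten (0.06-3 μg/μl); supernatant IL-2 by mouse IL-2 ELISA. PT-gluten: gluten digested with pepsin (pH 2.0), then trypsin/chymotrypsin (pH 6), 37°C; heat-inactivated; dialysed high-molecular-weight fraction deamidated with guinea pig transglutaminase (100 ug/ml, 1mM CaCl2, 37°C, 2h).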

On to PQPELPYPQPQL [α-II-gliadin 62-70], for which the “effect of DM on presentation of the epitope” value is listed as “DM-suppressed epitope”.

On to “QLQPFPQPELPYPQPQS [α-gliadin 57-73 Q65E]”, for which the “effect of DM on presentation of the epitope” value is recorded as “suppressed by DM in endocytic compartments”.
